Most compounds without a hit are left out; they make up all but 2.9% or so of the library.
CHO parental Ca – counter-screen for OX1R antagonists: effect in parental CHO cells; parental CHO-K1, ATP-induced calcium, Fluo-8 fluorescence; inhibition, % at 5.6 µM; 330,000 tested, 0.63% active; AID 463079;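 active = inhibition above that plate's mean sample inhibition plus 3 SD, cut at about 26% in these data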
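Measured by: calcium-sensitive Fluo-8 fluorescence / Test system: CHO parental line / Controls: ATP-challenged DMSO wells low, unchallenged DMSO wells high / Measure: % inhibition / Compound: single nominal dose of 5.6 µM per compound / Replicates: single well per compound, no replicates / Reagent: ATP as calcium-mobilizing challenge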
M1 PAM parental – M1 PAM counterscreen hit in parental CHO-K1 cells. activation, % at 3 µM. 360,000 tested, 0.02% active. ATP EC20, Fluo-8 calcium fluorescence; 0% at ATP EC20, 100% at ATP max. AID 602247;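 active = activation above the run cutoff, the mean activation of all test compounds plus 3 SD, cut at about 40% in these data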;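 note: peak over basal fluorescence ratio in a 140 s read after ATP addition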
OX1R antag-1 – human HCRTR1 antagonism; O43613; CHO/OX1R cells, Fluo-8 calcium fluorescence, orexin A; inhibition, % at 5 µM; 330,000 tested, 0.43% active;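 active = inhibition above its plate's threshold, mean inhibition of all tested compounds on the plate plus 3 SD, cut at about 37% in these data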
Target sequence (O43613 whole entry, looked up): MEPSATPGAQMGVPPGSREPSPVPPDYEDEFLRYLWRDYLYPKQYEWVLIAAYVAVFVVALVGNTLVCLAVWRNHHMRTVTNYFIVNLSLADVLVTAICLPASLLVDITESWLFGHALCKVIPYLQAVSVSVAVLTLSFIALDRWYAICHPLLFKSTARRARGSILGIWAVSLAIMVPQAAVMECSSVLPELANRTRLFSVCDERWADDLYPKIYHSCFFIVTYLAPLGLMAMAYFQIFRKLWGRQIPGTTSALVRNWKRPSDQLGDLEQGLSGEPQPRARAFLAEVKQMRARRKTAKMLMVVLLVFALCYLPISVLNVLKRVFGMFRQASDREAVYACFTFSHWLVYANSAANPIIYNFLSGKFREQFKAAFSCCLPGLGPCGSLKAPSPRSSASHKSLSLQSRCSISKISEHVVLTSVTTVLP
M1 ag parental – M1 agonist counterscreen hit in parental CHO-K1 cells; Fluo-8 calcium fluorescence; scaled to maximal ATP response, vehicle zero; activation, % at 3 µM; 360,000 tested, 0.48% active; AID 602248; in the data active = activation above about 15%;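 note: untransfected CHO-K1 host cells lacking M1 receptor as counterscreen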
OX1R antag-2 – blocks the human orexin 1 receptor; O43613; OX1R-expressing cells, FRET antagonist read-out; inhibition, % at 6.6 µM; 330,000 tested, 1.8% active; AID 485270; in the data active = inhibition mostly above about 38%, no sharp cut-off; inactive = mostly below about 40%
CHO-K1 Ca antag – M1 antagonist counterscreen hit in parental CHO-K1 cells; ATP-induced calcium, Fluo-8 fluorescence; 360,000 tested, 0.6% active; inhibition, % at 3 µM;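 active = inhibition above a per-plate cutoff, the plate's mean sample inhibition plus 3 SD, cut at about 24% in these data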
A number is an active result; n = inactive; x = no result given.

SMILES	CHO parental Ca	M1 PAM parental	OX1R antag-1	M1 ag parental	OX1R antag-2	CHO-K1 Ca antag
O=S(=O)(c1ccccc1)c1ccc(NCc2ccco2)cc1	n	n	n	n	n	n
N#CCC(=O)Nc1ccc(C(=O)OCC(=O)c2c[nH]c3ccccc23)cc1	n	n	n	n	39	n
COc1ccc(NC(=O)n2ncc3c(C)cccc32)cc1OC	n	n	n	n	35	n
O=C(CCCN1C(=O)/C(=C/c2cccs2)SC1=S)Nc1ccccc1O	n	n	n	n	61	n
Cc1ccc(Nc2nc(N)nc(CN3CCN(c4ccccc4F)CC3)n2)cc1	n	n	n	n	n	n
COC(=O)c1sc2nc(CSc3nc4ccc(C)cc4[nH]3)[nH]c(=O)c2c1C	n	n	n	n	n	n
CC1CN(S(=O)(=O)c2cccc(C(=O)NCC3COc4ccccc4O3)c2)CC(C)O1 (stereo not drawn)	n	n	n	n	n	n
CCCOc1ccc(OC(=O)c2ccc(Br)o2)cc1	56	n	67	n	n	n
O=C1OC(CN2CCOCC2)CN1N=Cc1ccc([N+](=O)[O-])o1 (stereo not drawn)	n	n	n	n	60	n
CCOc1ccccc1C(=O)NCC(=O)NCC(c1ccco1)N1CCCCC1 (stereo not drawn)	n	n	n	n	n	n
COC(=O)[C@H](C)N1C/C=C\COc2c(Cl)cc(Cl)cc2S1(=O)=O	n	n	n	n	n	n
O=C(O)c1ccc(NCc2cccnc2)c([N+](=O)[O-])c1	n	n	n	n	55	n
Cc1ccc(CN2CCC[C@]3(N[C@H](c4ccccc4)[C@@H]4C(=O)N(Cc5ccccc5)C(=O)[C@@H]43)C2=O)cc1	x	n	x	n	x	29
CCCOc1ccc(Br)cc1CSC(=N)N	n	n	n	36	n	n
CC1(C)CC(NC(=O)c2ccc(Cl)c(Cl)c2)CC(C)(C)N1	n	n	n	n	n	n
O=C(NC(=S)NNC(=O)c1ccco1)c1ccc(Br)cc1	n	n	n	18	n	n
O=C1CCC(C(=O)N2CCCC(C(=O)c3ccc4c5c(cccc35)CC4)C2)=NN1 (stereo not drawn)	n	n	n	n	n	n
C=CCn1c(NC(=O)c2ccccc2Cl)c(C#N)c2nc3ccccc3nc21	n	n	n	n	69	n
COc1ccc(Nc2nc(N)nc(CSC(=S)N3CCCCC3C)n2)cc1 (stereo not drawn)	n	n	n	22	n	n
CN(C)S(=O)(=O)c1ccc2c(c1)/C(=C/c1cc3c([nH]1)CCCC3)C(=O)N2	36	n	n	n	n	n
COc1ccccc1Nc1ncccc1C(=O)NCc1ccccc1	n	n	n	n	75	n
Cc1cc(C(=O)NNC(=O)/C=C/c2ccco2)c(C)o1	x	n	x	n	x	n
CCCCNS(=O)(=O)NC(=O)C1=C(N2CCCC2)COC1=O	n	n	n	n	n	27
CCOc1ccc(NC(=O)c2ccc(CN3CCc4ccccc4C3)cc2)cc1	n	n	n	n	n	27
Cc1ccc(S(=O)(=O)N2C[C@@H]3CCCC[C@@H]3[C@@H](C)[C@H]2CC(=O)c2ccccc2)cc1	n	n	n	n	n	n
SMILES	CHO parental Ca	M1 PAM parental	OX1R antag-1	M1 ag parental	OX1R antag-2	CHO-K1 Ca antag
COc1ccc(Br)cc1/C=N/NC(=O)c1ccc2nc[nH]c2c1	n	n	n	n	41	n
CN(CC(=O)Nc1ccccc1Br)C(=O)COc1cccc2c1OC(C)(C)C2	n	n	n	n	n	n
COc1ccc(C(=O)NC(CCSC)C(=O)NCc2nnc3ccccn23)cc1 (stereo not drawn)	x	n	x	n	x	n
CN(CC(=O)Nc1ccc(Cl)c(C(F)(F)F)c1)C(=O)CC1Sc2ccccc2NC1=O (stereo not drawn)	n	n	n	n	n	n
CCc1noc(C)c1C(=O)OCC(=O)Nc1nc(-c2ccc(F)c(F)c2)cs1	35.8	n	69.0	n	n	n
CCN(CC)c1ccc(/C=C/c2cc(-c3ccccc3)c3ccccc3n2)cc1	38	n	n	n	n	n
CC1(C(=O)NS(=O)(=O)Cc2cccc(Cl)c2)CCN1C(=O)c1ccc(C2CCCCC2)cc1 (stereo not drawn)	x	n	x	n	x	n
Nc1nc(Nc2cccc(F)c2)nc2ccccc12	n	n	n	n	57	n
Cc1ccc(C(=O)NCCc2nc3ccccc3[nH]2)cc1[N+](=O)[O-]	n	n	n	n	n	24
Cc1ccc(C2CC2c2n[nH]c(=S)n2-c2cccc(C)c2)cc1 (stereo not drawn)	n	n	n	n	n	n

Source: PubChem (The Scripps Research Institute Molecular Screening Center)
